The values below come from ChEMBL document CHEMBL3102767, “Identifying novel targets in renal cell carcinoma: design and synthesis of affinity chromatography reagents” (Bioorg Med Chem, 2014).

Experiment [1] in a line: Cytotoxicity against human RCC4/VHL cells after 4 days by XTT assay. Format: functional, cell-based. Particulars: 96 h. The method in brief: (§1)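 RCC4 (VHL-null) and RCC4/VHL (VHL reintroduced) cells kept in DMEM plus 10% FCS. After 4 d, media removed; XTT (0.3 mg/mL) with N-methyl dibenzopyrazine methyl sulfate in phenol red-free media added, 1–2 h at 37 °C. IC50 = concentration giving 50% growth inhibition.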
A general note: Tetrazolium assays rely on reduction of a dye to a coloured formazan, in cell work by metabolically active cells.

Experiment [2] is described as follows: Selectivity ratio of IC50 for human RCC4/VHL cells to IC50 for human RCC4 cells. Format: functional. The method in brief: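 IC50 values from 4-day XTT growth inhibition in RCC4/VHL and parental RCC4 cells (serial dilution from 40 µM top, triplicate); ratio taken as RCC4/VHL IC50 over RCC4 IC50.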
Experiment [3] is described as follows: Cytotoxicity against human RCC4 cells after 4 days by XTT assay. The format is functional, cell-based. Particulars: RCC4, 96 h. The method in brief:
as §1

The term IC50 denotes the point on the concentration scale where inhibition reaches its midpoint. In the case of `Cc1cccc(Nc2nc(-c3ccncc3-c3cn(CCOCCOCCOCCOCCOCCOCCN)nn3)cs2)c1.O=C(O)C(F)(F)F`, the IC50 came out at 3.9 µM in experiment [1] and 2.9 µM in experiment [3]. For the same compound, the “Ratio IC50” value in experiment [2] is 1.3.
In the case of `Cc1cccc(S(=O)(=O)NCc2ccc(C(=O)Nc3cccnc3)cc2)c1`, in experiment [2], the Ratio IC50 is over 100. In experiment [3], this compound came in with an IC50 of under 1 µM.
`CCN(c1cccc(C)c1)c1nc(-c2ccnc(-c3cn(CCOCCOCCOCCOCCOCCOCCN)nn3)c2)cs1`: the IC50 in experiment [1] and in experiment [3] was over 40 µM each time.
As for `CN1CCN(c2ccc(S(=O)(=O)NCc3ccc(C(=O)Nc4cccnc4)cc3)cc2)CC1`, in experiment [2], the “Ratio IC50” value is on record as over 100. This compound also registered an IC50 in experiment [3] of under 1 µM.
As for `NCCOCCOCCOCCOCCOCCOCCCc1ccc(S(=O)(=O)NCc2ccc(C(=O)Nc3ccccc3)cc2)cc1`, the IC50 in experiment [1] and in experiment [3] was over 40 µM in each case.
Turning to `NCCOCCOCCOCCOCCOCCOCCCc1ccc(S(=O)(=O)NCc2ccc(C(=O)Nc3cccnc3)cc2)cc1`, the figures for the IC50 in experiment [1] and in experiment [3] were over 40 µM and 7.9 µM, respectively. Further, the “Ratio IC50” value in experiment [2] is listed as over 5.
`Cc1cccc(Nc2nc(-c3ccncc3)cs2)c1`: the half-inhibitory concentration (IC50) was found to be 40 µM in experiment [1] and 2.1 µM in experiment [3]. The “Ratio IC50” value in experiment [2] worked out at 19.
For the compound `Cn1ccc(-c2cccc(S(=O)(=O)NCc3ccc(C(=O)Nc4cccnc4)cc3)c2)n1`, the “Ratio IC50” value in experiment [2] is over 100. For the same compound, the IC50 in experiment [3] is under 1 µM.
For `CCN(c1cccc(C)c1)c1nc(-c2ccncc2-c2cn(CCOCCOCCOCCOCCOCCOCCN)nn2)cs1`, the IC50 in experiment [1] and in experiment [3] was over 40 µM throughout.
As to `CC(C)(C)c1ccc(S(=O)(=O)NCc2ccc(C(=O)Nc3cccnc3)cc2)cc1`, the IC50 in experiment [1] was over 40 µM; in experiment [3], 0.16 µM. In addition, the “Ratio IC50” value in experiment [2] is reported as over 250.
Turning to `Cl.O=C(Nc1cccnc1)c1ccc(CNS(=O)(=O)c2ccc(CN3CCOCC3)cc2)cc1`, the “Ratio IC50” value in experiment [2] is over 100. The half-inhibitory concentration (IC50) in experiment [3] was under 1 µM.
As to `Cc1cccc(Nc2nc(-c3ccnc(-c4cn(CCCCCCN)nn4)c3)cs2)c1.O=C(O)C(F)(F)F`, the IC50 in experiment [1] was 2.6 µM; in experiment [3], 1.7 µM. Moreover, the “Ratio IC50” value in experiment [2] is 1.5.
The like results for `NCCOCCOCCOCCOCCOCCOCC#Cc1ccc(S(=O)(=O)NCc2ccc(C(=O)Nc3cccnc3)cc2)cc1` were, in that order, over 40 µM, 5.8 µM and over 7.
For the compound `CN1CCN(Cc2ccc(S(=O)(=O)NCc3ccc(C(=O)Nc4cccnc4)cc3)cc2)CC1`, in experiment [2], the “Ratio IC50” value was over 100. Also, the IC50 in experiment [3] is under 1 µM.
With `COc1ccc(S(=O)(=O)NCc2ccc(C(=O)Nc3cccnc3)cc2)cc1OC`, the “Ratio IC50” value in experiment [2] is over 100. In experiment [3], this compound registered an IC50 of under 1 µM.
Take `Cc1cccc(Nc2nc(-c3ccnc(-c4cn(CCOCCOCCOCCOCCOCCOCCN)nn4)c3)cs2)c1`: the IC50 in experiment [1] and in experiment [3] was over 40 µM each time.
